Series [1] has as its system sandwich‐cultured mouse (NMRI) hepatocytes. The series can be described thus: Hepatobiliary disposition in sandwich-cultured mouse hepatocytes. In kind it is in vitro ADME. Particulars: 1 μmol/L, 10 min.
Series [2] concerns sandwich‐cultured human hepatocytes. The series can be described thus: Hepatobiliary disposition in sandwich-cultured human hepatocytes. In kind it is in vitro ADME. Particulars: 10 min. A digest of the protocol:
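Sandwich-cultured human hepatocytes from three donor liver preparations, cultured 6 days. [14C]-test compound was applied at 10 and 250 μmol/L, with [3H]-taurocholate as transporter-function control and LDH release as cytotoxicity check. Radioactivity was read by LSC. Accumulation is mean ± SD of triplicate wells. BEI, CLbiliary, intracellular concentration and Cic/Cec were derived.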

[3] abbreviates: donor 1, 1 μmol/L, mean ± SD of triplicate wells.
The mark [4] stands for this setting: donor 2, 1 μmol/L, mean ± SD of triplicate wells.
Where [5] appears, read: donor 3, 1 μmol/L, mean ± SD of triplicate wells.
[6] abbreviates: mean ± standard error of 3 donors, 1 μmol/L.

Each structure is given as a SMILES string.

In the case of `C[C@H](CCC(=O)NCCS(=O)(=O)O)[C@H]1CC[C@H]2[C@@H]3[C@H](O)C[C@@H]4C[C@H](O)CC[C@]4(C)[C@H]3C[C@H](O)[C@]12C` [TCA, taurocholate, reference compound], the BEI in series [1] came to 30.5%; in series [2] (donor 1, 1 μmol/L), 44.6%; in series [2] (donor 2, 1 μmol/L), 74.2%; in series [2] (donor 3, 1 μmol/L), 66.5%; in series [2] (setting [6]) it was 61.7 ± 8.9%. Besides, the CLbiliary in series [1] is on record as 66.8 mL/min/kg; in series [2] (donor 1, 1 μmol/L), 7.16 mL/min/kg; in series [2] (donor 2, 1 μmol/L) it was 19.3 mL/min/kg; in series [2] (donor 3, 1 μmol/L), 31.0 mL/min/kg; in series [2] (setting [6]) it was 19.2 ± 6.9 mL/min/kg. Besides, the Cellular accumulation amounted to 150 ± 28 pmol/mg in series [1] (mean ± SD of triplicate wells); 30.7 ± 2.8 pmol/mg in series [2] (setting [3]); 23.2 ± 1.9 pmol/mg in series [2] (setting [4]); 53.9 ± 2.0 pmol/mg in series [2] (setting [5]); 35.9 ± 9.2 pmol/mg in series [2] (setting [6]). Moreover, the Total accumulation is recorded as 215 ± 23 pmol/mg in series [1] (mean ± SD of triplicate wells); 55.3 ± 5.7 pmol/mg in series [2] (setting [3]); 89.7 ± 3.6 pmol/mg in series [2] (setting [4]); 161 ± 12 pmol/mg in series [2] (setting [5]); 102 ± 31 pmol/mg in series [2] (setting [6]).

Source of the values: article PMC4804314 (Pharmacology Research & Perspectives, 2016).
